In the library only some 1.8% were active in any assay of this set; here they are far more common.
Jurkat NFkB inh – inhibitors of the PMA/ionomycin-induced NF-kB reporter in Jurkat cells. 330,000 compounds, 0.53% hits. AID 435003. inhibition, % at 4 µM. PMA/ionomycin-induced NF-kB luciferase reporter, luminescence; in the data active means inhibition above about 50%
UPR CHOP act – activators of apoptotic arm of unfolded protein response (CHOP) | activation, % at 10 µM | 330,000 compounds, 0.34% hits | CHO-CHOP luciferase reporter, UPR activation, luminescence; percent of tunicamycin response over DMSO baseline;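 active means at 10 µM dose, activation of 40% or more, normalized to positive control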;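 further: 100% = tunicamycin at 10 µg/mL and 0% = DMSO alone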
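Assay system: CHO-CHOP cells, stable luciferase reporter of PERK-eIF2a-CHOP signalling / Buffer or medium: F12 plus 10% serum / Compound dosing: one dose, 10 µM in 0.5% DMSO / Times: 6 h compound treatment, 37 °C / Technique: luciferase luminescence / Read-out: % reporter activation, DMSO baseline versus tunicamycin full activation / Benchmarks: tunicamycin and DMSO controls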
UPR XBP1 act – adaptive UPR (XBP1) activation; AID 463104; 330,000 compounds, 0.33% hits; CHO-XBP1 luciferase reporter, IRE1-XBP1 UPR activation, luminescence; percent of tunicamycin response, DMSO as zero; activation, % at 20 µM;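 active means versus positive control, 20 µM dose yields 30% or more activation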;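 further: 100% = tunicamycin at 10 µg/mL and 0% = DMSO only wells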
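Material: CHO cell line with stable XBP1 luciferase reporter; schedule: 16-18 h cell attachment at 37 °C, then 6 h compound exposure; signal: glow luminescence from Steady-Glo reagent; medium: serum-containing F12 medium, 10% FBS; benchmarks: tunicamycin 10 µg/mL and vehicle-only wells; read-out: percent activation relative to tunicamycin reference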
CRFBP-R2 block – CRF-BP/CRF-R2 complex antagonism; HEK293 CRF-R2/CRF-BP, CRF-induced calcium fluorescence; inhibition, % at 11.8 µM; 350,000 compounds, 0.59% hits; AID 588475;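 active means inhibition of the ligand-induced calcium signal above about 50% at the single tested concentration, limit read from the data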
697 NFkB inh – inhibitors of the PMA/ionomycin-induced NF-kB reporter in 697 B cells; 697 B-cell NF-kB luciferase reporter, 16 h; inhibition, % at 4 µM; 330,000 compounds, 0.33% hits; in the data active means inhibition above about 35%
The depositor's hits bear a star; · = no result given.

SMILES | Jurkat NFkB inh | UPR CHOP act | UPR XBP1 act | CRFBP-R2 block | 697 NFkB inh
O=C1CSC(c2ccccc2F)N1c1cc(Cl)ccc1O (centres undefined) | -10.9 | 4.4 | 1.7 | 53.1* | -2.7
CC[C@]12c3[nH]c4cc(-c5ccco5)ccc4c3CCN1C(=O)[C@@H](CC(=O)NCCCn1ccnc1)C[C@@H]2C(=O)N1CCN(C(=O)C2CC2)CC1 | · | 3.6 | -0.2 | -8.4 | 24.8
CC1C(=O)N(Cc2cn(CCC3OCCCO3)nn2)CCS(=O)(=O)N1Cc1ccc(-c2ccc(Cl)cc2)cc1 (centres undefined) | · | · | · | 52.5* | ·
Cc1cc(C)n(C(=O)CNC(=O)c2ccccc2Br)n1 | 11.3 | 2.7 | -1.0 | 97.3* | -6.9
COc1cc(CNc2ccccc2SC)cc(OC)c1OC | 26.3 | 0.8 | -2.4 | 73.1* | -17.3
CCCC(=O)N=C1SC2CS(=O)(=O)CC2N1c1ccc(-c2nc3ccc(C)cc3s2)cc1 (centres undefined) | -103.3 | 17.8 | 65.0* | 7.7 | -125.3
CCCOc1ccc(Cl)cc1/C=C1/C(=O)ON=C1C | -13.2 | 1.4 | -7.6 | 10.3 | 0.6
CC(Oc1ccccc1)C(=O)NNC(=O)c1ccccn1 (centres undefined) | 5.1 | 0.3 | -1.7 | -7.8 | -1.3
Cc1nnc(SCC(=O)N(C)c2c(N)n(Cc3ccccc3)c(=O)[nH]c2=O)n1Cc1ccccc1 | -7.6 | -1.8 | -0.9 | 81.2* | 14.0
O=C(OCc1ccccc1)N1CCc2ccccc21 | -148.3 | 1.4 | -4.8 | 2.6 | -160.1
CCN(CC(=O)Nc1cc(Cl)ccc1Cl)C(=O)c1ccc(-n2cccn2)cc1 | -4.0 | -0.3 | -1.5 | -7.1 | -2.9
Cc1cc(NC(=O)NC(=O)c2ccccc2NC(=O)C(C)N)ccc1Oc1ncc(Br)cn1 (centres undefined) | · | · | · | -44.5 | ·
Cc1sc2ncnc(Sc3ccccc3C(=O)Nc3ccc(C#N)cc3)c2c1C | -22.8 | -0.3 | 0.7 | 60.9* | -10.9
Cc1cccc(OCC(=O)N(C)c2c(N)n(Cc3ccccc3)c(=O)[nH]c2=O)c1C | -0.7 | 0.1 | 0.1 | 1.6 | 8.2
CC(=O)c1ccc(NC(=O)CCc2nnc3ccc(N4CCC5(CC4)OCCO5)nn23)cc1 | -45.5 | 5.4 | 1.5 | 64.7* | -10.9
COc1cc(/C=N/NC(=O)c2ccc(NC(=O)C3CCCCC3)cc2)ccc1O | 5.7 | -0.6 | -3.0 | 12.3 | 5.2
CC1=CN2C(=NC(=O)CC2(C)C(=O)N(CC(=O)NC2CCCC2)c2ccccc2C)C=C1 (centres undefined) | 5.0 | -1.7 | -2.5 | 54.2* | 15.5
Cc1cc(SCC(=O)c2ccc(Cl)cc2)nc(=O)[nH]1 | -107.3 | 3.5 | -3.7 | 81.1* | -160.3
O=C(O)c1ccccc1NS(=O)(=O)c1ccc2c(c1)OCCO2 | -0.8 | -1.1 | -0.9 | 56.6* | 10.0
CN(CC(=O)Nc1ccc(Cl)cc1)C(=O)CCc1c[nH]c2ccccc12 | 5.6 | 1.4 | -2.6 | -33.4 | 11.8
COc1ccc(C(=O)NC(=O)CSc2nc3nc(C)cc(C)n3n2)cc1 | -100.6 | 0.1 | -1.0 | 4.3 | -7.7
Cc1ccc(CSCC(=O)Nc2cc(S(=O)(=O)N3CCOCC3)ccc2OC(C)C)cc1 | 13.8 | 1.1 | 0.0 | 64.0* | -9.6
O=C1NCCCCC1NS(=O)(=O)c1cccc2ccccc12 (centres undefined) | -12.1 | -0.1 | 1.2 | 69.5* | -5.7
COc1ccc2[nH]c(-c3cccc(F)c3)cc(=O)c2c1 | 37.2 | 2.7 | 20.0 | -3.8 | -98.1
COc1ccc(NC(=O)c2c(F)cccc2F)cc1S(=O)(=O)Nc1ccc(Br)cc1 | 15.0 | 1.1 | -0.1 | 62.5* | 21.1
SMILES | Jurkat NFkB inh | UPR CHOP act | UPR XBP1 act | CRFBP-R2 block | 697 NFkB inh
COc1cccc(C2C(C(=O)c3ccc(C)o3)=C(O)C(=O)N2CCN2CCOCC2)c1OC (centres undefined) | -9.4 | -0.4 | -0.9 | 123.6* | -22.4
O=C(O)CC1(CC(=O)NCc2ccc(Cl)cc2)CCCCC1 | -8.7 | 0.3 | -2.4 | 11.6 | -1.6
Cc1ccc(S(=O)(=O)Nc2cccc3ncccc23)cc1 | -5.3 | 0.9 | 0.2 | 6.0 | -4.0
CCOc1nc(C)ccc1-c1noc(-c2ccccn2)n1 | -5.9 | 1.9 | 8.4 | 111.3* | 4.3
Cc1cc(C)c(C)c(S(=O)(=O)Nc2ccccc2C(=O)O)c1C | -5.1 | 0.3 | -1.6 | 85.3* | 5.1
Cc1ccc(Nc2nnc(C)c3ccccc23)c(C)c1 | 9.0 | 1.7 | -0.1 | -8.8 | 12.0
COc1cc(O)c2c(c1)COC2=O | 8.4 | 1.6 | 3.0 | 60.0* | -29.1
Cc1cc(NC(=O)Cn2nc3c(cc2=O)CCCC3)ccc1Br | 17.4 | 0.6 | -4.1 | 54.9* | 13.6
O=C(Nc1ccccc1C(=O)NC1CC1)c1ccccc1F | 15.7 | -3.3 | 0.4 | -2.1 | 5.8
COc1ccc(-c2nnc(-c3ccc(N(C)C)cc3)o2)cc1 | -66.7 | 2.5 | 1.6 | 42.9 | -76.9
CCOc1ccccc1/C=C(/NC(=O)c1ccccc1)C(=O)NC(C)c1ccccc1 (centres undefined) | 2.1 | 1.7 | -2.0 | 113.4* | 6.3
CN(C)N1C(N)=C(C#N)C(c2ccccc2F)C2=C1CC(C)(C)CC2=O (centres undefined) | 10.3 | 1.7 | -2.4 | -0.5 | 16.0
COc1ccccc1N(CC(=O)NCc1ccccc1)S(=O)(=O)c1cccs1 | · | · | · | 9.0 | ·
CC(=O)Nc1ccc(NC(=O)CC(C)n2ccnc2)cc1 (centres undefined) | -5.0 | 1.9 | -2.5 | 3.2 | 9.9
Cc1ccccc1C1NC(c2ccccc2C)C(C)C(=O)C1C (centres undefined) | 21.2 | 2.7 | 1.2 | 21.1 | -6.4
Cc1ccccc1N1CCN(C2CCCN(C(=O)c3cc[n+]([O-])cc3)C2)CC1 (centres undefined) | 7.8 | 1.8 | 0.0 | 0.8 | -10.1
CCCCC/C=C/C1=CC(=O)C[C@H](c2ccc(OC)cc2)C1 | 0.3 | -1.7 | -1.9 | 3.3 | 10.3
Cc1ccc(CCNC(=O)C2CCCN(S(=O)(=O)N3CC(C)CC(C)C3)C2)cc1 (centres undefined) | -11.7 | 0.5 | -4.5 | 85.0* | -2.2
CCc1ccc(Nc2cc(C)nc3ncnn23)cc1 | 8.1 | 3.0 | -1.1 | -1.0 | 12.4
O=c1cc(-c2ccc([N+](=O)[O-])cc2)nc2cc(-c3ccc(F)cc3)[nH]n12 | 0.3 | -0.7 | -1.9 | 75.1* | 13.1
CC(=O)c1c(C)[nH]c(C(=O)CN2CCN(S(=O)(=O)c3ccccc3)CC2)c1C | -1.5 | -2.3 | -3.5 | 5.3 | 9.7
CCOc1ccc(OCCC(=O)OCC(=O)Nc2ccc3c(c2)OCCO3)cc1 | -0.2 | 2.3 | -2.8 | 8.9 | 5.8
C[C@H](CO)N1C[C@H](C)[C@@H](CN(C)S(=O)(=O)c2cn(C)cn2)OCc2cn(nn2)CCCC1=O | · | · | · | 20.1 | ·
